Measurements taken from ChEMBL document CHEMBL5584273, “Investigation of Isobactin Analogues of Teixobactin” (ACS Med Chem Lett, 2024).
Bridge positions count the residues as written; N and C are the ends. Square brackets hold non-standard residues; d marks the D form. Side chains are listed from the residue outwards. Peptide text beside a SMILES is read from it. I, II: the chains in the order shown. * marks the point of attachment. Ser(O-(NMe-dPhe-Ile)) = CC[C@H](C)[C@H](NC(=O)[C@@H](Cc1ccccc1)NC)C(=O)OC[C@H](N)C(=O)*; d(aIle) = CC[C@H](C)[C@@H](N)C(=O)O; dNMeF = CN[C@H](Cc1ccccc1)C(=O)O; Chg = N[C@H](C(=O)O)C1CCCCC1

Assays:
[1] = tested on: Bacillus subtilis; test: Antibiotic activity against Bacillus subtilis ATCC 6051 assessed as inhibition of bacterial growth incubated for 16 hrs in presence of 0.002% polysorbate 80; assay type: functional
In short: (§1)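 Broth microdilution in media containing 0.002% polysorbate 80. Overnight cultures were grown at 37 °C with shaking in Mueller-Hinton broth. Inoculum was set from background-corrected OD600 to about 5 × 10^5 CFU/mL final. 2-fold dilutions gave final 8 to 0.0078 μg/mL from a DMSO stock. Plates were incubated 16 h at 37 °C and OD600 was read. MIC is the lowest concentration with no growth. Run in quadruplicate technical replicates.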

[2] = tested on: Staphylococcus aureus; test: Antibiotic activity against methicillin-resistant Staphylococcus aureus ATCC 700698 assessed as inhibition of bacterial growth incubated for 16 hrs in presence of 0.002% polysorbate 80; assay type: functional
In short: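 Overnight culture from glycerol stock in brain heart infusion broth at 37 °C with shaking; all media contain 0.002% polysorbate 80. DMSO stock (1 mg/mL) diluted in medium; 2-fold series, final 8–0.0078 μg/mL; inoculum ~5 × 10^5 CFU/mL (OD600-normalised).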

[3] = tested on: Enterococcus faecalis; test: Antibiotic activity against vancomycin-resistant Enterococcus faecalis ATCC 51299 assessed as inhibition of bacterial growth incubated for 16 hrs in presence of 0.002% polysorbate 80; assay type: functional
[4] = Solubility in PBS buffer at pH 7.4 at 0.5 mg/ml by HPLC analysis; assay type: physicochemical
[5] = tested on: HeLa; test: Cytotoxicity against human HeLa cells at 50 uM by promega cytotox-glo assay; assay type: toxicity, cell-based
In short: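 HeLa cells were exposed to compound at concentrations up to 50 μM. Cytotoxicity was read with the Cytotox-Glo luminescent assay.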

[6] = tested on: Erythrocyte; test: Hemolytic activity in human Red blood cell at 25 microg/ml in absence of polysorbate 80; assay type: toxicity, cell-based; details: dose 25 µg/ml
In short: (§2)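 Human red blood cells were tested with and without 0.002% polysorbate 80. Triton X-100 served as the 100% lysis control and water (vehicle) as the 0% lysis control. 1.25 μM melittin was an added positive control.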

[7] = Hemolytic activity in human Red blood cell assessed as hemolysis at 100 microg/ml in presence of 0.002% polysorbate 80 relative to control; assay type: toxicity, cell-based, Erythrocyte; details: red blood cells (erythrocytes), at 100 µg/mL, read-out: Activity; in short: as §2
[8] = tested on: Staphylococcus aureus; test: Antibiotic activity against methicillin-sensitive Staphylococcus aureus ATCC 29213 assessed as inhibition of bacterial growth incubated for 16 hrs in presence of 0.002% polysorbate 80; assay type: functional
In short: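 Overnight culture from glycerol stock in Mueller-Hinton broth at 37 °C with shaking; all media contain 0.002% polysorbate 80. DMSO stock (1 mg/mL) diluted in medium; 2-fold series, final 8–0.0078 μg/mL; inoculum ~5 × 10^5 CFU/mL (OD600-normalised).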

[9] = tested on: Staphylococcus epidermidis; test: Antibiotic activity against Staphylococcus epidermidis ATCC 14990 assessed as inhibition of bacterial growth incubated for 16 hrs in presence of 0.002% polysorbate 80; assay type: functional
In short: as §1, with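 “final.” for “final. 2-fold dilutions gave final 8 to 0.0078 μg/mL from a DMSO stock.”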

[10] = tested on: Escherichia coli; test: Antibiotic activity against Escherichia coli ATCC 10798 assessed as inhibition of bacterial growth incubated for 16 hrs in presence of 0.002% polysorbate 80; assay type: functional; in short: as §1

Row | SMILES | MIC [1] | MIC [2] | MIC [3] | solubility [4] | Activity [5] | Activity [6] | hemolysis at 100 microg/ml [7] | MIC [8] | MIC [9] | MIC [10]
1 | CC[C@H](C)[C@H](NC(=O)[C@@H](Cc1ccccc1)NC)C(=O)OC[C@H](N)C(=O)N[C@H](CCCNC(=N)N)C(=O)N[C@@H](C(=O)N[C@H](C(=O)OC[C@H](N)C(=O)N[C@H]1C(=O)N[C@@H](C)C(=O)N[C@@H](C2CCCCC2)C(=O)N[C@@H]([C@@H](C)CC)C(=O)O[C@H]1C)[C@@H](C)CC)[C@@H](C)CC (H-S([Ile-d(aIle)-dR-Ser(O-(NMe-dPhe-Ile))])[dT]A[Chg]I; ester 2-C) | 0.125 µg/mL | 1 µg/mL | 1 µg/mL | Insoluble | Toxic | Non-Toxic | 0% | – | – | –
2 | CC[C@H](C)[C@H](NC(=O)[C@@H](Cc1ccccc1)NC)C(=O)N[C@@H](CO)C(=O)N[C@H](CCCNC(=N)N)C(=O)N[C@@H](C(=O)N[C@H](C(=O)N[C@@H](CO)C(=O)N[C@H]1C(=O)N[C@@H](C)C(=O)N[C@@H](CC(C)C)C(=O)N[C@@H]([C@@H](C)CC)C(=O)O[C@H]1C)[C@@H](C)CC)[C@@H](C)CC | – | – | – | – | – | – | – | 0.25 µg/mL | – | –
3 | CC[C@H](C)[C@H](NC(=O)[C@@H](Cc1ccccc1)NC)C(=O)OC[C@H](N)C(=O)N[C@H](CCCNC(=N)N)C(=O)N[C@@H](C(=O)N[C@H](C(=O)OC[C@H](N)C(=O)N[C@H]1C(=O)N[C@@H](C)C(=O)N[C@@H](CC(C)C)C(=O)N[C@@H]([C@@H](C)CC)C(=O)O[C@H]1C)[C@@H](C)CC)[C@@H](C)CC (H-S([Ile-d(aIle)-dR-Ser(O-(NMe-dPhe-Ile))])[dT]ALI; ester 2-C) | 0.016 µg/mL | 1 µg/mL | – | – | – | – | – | – | – | –
4 | CC[C@H](C)[C@H](NC(=O)[C@H](NC(=O)[C@@H](CCCNC(=N)N)NC(=O)[C@@H](N)COC(=O)[C@@H](NC(=O)[C@@H](Cc1ccccc1)NC)[C@@H](C)CC)[C@@H](C)CC)C(=O)N[C@@H](CO)C(=O)N[C@H]1C(=O)N[C@@H](C)C(=O)N[C@@H](CC(C)C)C(=O)N[C@@H]([C@@H](C)CC)C(=O)O[C@H]1C (H-S([Ile-dNMeF])[dR][d(aIle)]IS[dT]ALI; ester 6-C) | 0.008 µg/mL | 0.5 µg/mL | – | – | – | – | – | – | 0.031 µg/mL | –
5 | CN[C@H](CC(C)C)C(=O)N[C@H]1C(=O)N[C@@H](CC(N)=O)C(=O)N[C@H]2C(=O)N[C@H]3C(=O)N[C@H](C(=O)N[C@H](C(=O)O)c4cc(O)cc(O)c4-c4cc3ccc4O)[C@H](O)c3ccc(c(Cl)c3)Oc3cc2cc(c3O[C@@H]2O[C@H](CO)[C@@H](O)[C@H](O)[C@H]2O[C@H]2C[C@](C)(N)[C@H](O)[C@H](C)O2)Oc2ccc(cc2Cl)[C@H]1O [VANCOMYCIN] | 0.5 µg/mL | – | > 8 µg/mL | – | – | – | – | – | – | –
6 | CC[C@H](C)[C@H](NC(=O)[C@H](NC(=O)[C@@H](CCCNC(=N)N)NC(=O)[C@@H](N)COC(=O)[C@@H](NC(=O)[C@@H](Cc1ccccc1)NC)[C@@H](C)CC)[C@@H](C)CC)C(=O)N[C@@H](CO)C(=O)N[C@H]1C(=O)N[C@@H](C)C(=O)N[C@@H](C2CCCCC2)C(=O)N[C@@H]([C@@H](C)CC)C(=O)O[C@H]1C (H-S([Ile-dNMeF])[dR][d(aIle)]IS[dT]A[Chg]I; ester 6-C) | – | – | 1 µg/mL | Insoluble | Toxic | Non-Toxic | 0% | – | – | –
7 | CC[C@H](C)[C@H](NC(=O)[C@@H](Cc1ccccc1)NC)C(=O)N[C@@H](CO)C(=O)N[C@H](CCC(N)=O)C(=O)N[C@@H](C(=O)N[C@H](C(=O)OC[C@H](N)C(=O)N[C@H]1C(=O)N[C@@H](C)C(=O)N[C@@H](C[C@H]2CNC(=N)N2)C(=O)N[C@@H]([C@@H](C)CC)C(=O)O[C@H]1C)[C@@H](C)CC)[C@@H](C)CC | 0.062 µg/mL | 0.5 µg/mL | 0.5 µg/mL | – | – | – | – | 0.5 µg/mL | 0.25 µg/mL | > 8 µg/mL
8 | CC[C@H](C)[C@H](NC(=O)[C@@H](Cc1ccccc1)NC)C(=O)N[C@@H](CO)C(=O)N[C@H](CCCNC(=N)N)C(=O)N[C@@H](C(=O)N[C@H](C(=O)OC[C@H](N)C(=O)N[C@H]1C(=O)N[C@@H](C)C(=O)N[C@@H](CC(C)C)C(=O)N[C@@H]([C@@H](C)CC)C(=O)O[C@H]1C)[C@@H](C)CC)[C@@H](C)CC (I: H-[dNMeF]IS[dR][d(aIle)]I / II: H-S[dT]ALI; ester I:C-II:1, II:2-II:C) | – | – | 1 µg/mL | – | – | – | – | 0.125 µg/mL | 0.016 µg/mL | –
9 | CC[C@H](C)[C@H](NC(=O)[C@@H](Cc1ccccc1)NC)C(=O)N[C@@H](CO)C(=O)N[C@H](CCCNC(=N)N)C(=O)N[C@@H](C(=O)N[C@H](C(=O)N[C@@H](CO)C(=O)N[C@H]1C(=O)N[C@@H](C)C(=O)N[C@@H](C2CCCCC2)C(=O)N[C@@H]([C@@H](C)CC)C(=O)O[C@H]1C)[C@@H](C)CC)[C@@H](C)CC | – | – | – | Insoluble | Toxic | – | – | – | 0.125 µg/mL | –
10 | CC[C@H](C)[C@H](NC(=O)[C@@H](Cc1ccccc1)NC)C(=O)N[C@@H](CO)C(=O)N[C@H](CCCNC(=N)N)C(=O)N[C@@H](C(=O)N[C@H](C(=O)OC[C@H](N)C(=O)N[C@H]1C(=O)N[C@@H](C)C(=O)N[C@@H](C2CCCCC2)C(=O)N[C@@H]([C@@H](C)CC)C(=O)O[C@H]1C)[C@@H](C)CC)[C@@H](C)CC (I: H-[dNMeF]IS[dR][d(aIle)]I / II: H-S[dT]A[Chg]I; ester I:C-II:1, II:2-II:C) | – | 1 µg/mL | – | Insoluble | Toxic | Non-Toxic | 0% | 1 µg/mL | – | –
